Test [1] relates to pSTAT3 homodimer. Kind of test: NMR CSP of pSTAT3 dimer versus uSTAT3. It counts as binding, human. The conditions noted are these: 2D 13C-1H HMQC, 25 °C.
In test [2] the test system is pSTAT3 homodimer. In words: van't Hoff analysis of pSTAT3 monomer-dimer equilibrium by HMQC. It counts as binding, human. The conditions noted are these: 25-45 °C, 700 MHz. In outline: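 His-tagged pSTAT3 (127-711), co-expressed with tyrosine kinase in E. coli TKB1, deuterated with Ile Cδ1 methyl 13CH3 labeling, in deuterated 10 mM MES pH 5.5, 2 mM TCEP, 0.03% sodium azide, 100% D2O. 2D 1H-13C HMQC at 700 MHz at 25, 30, 32, 34, 36, 38, 40 and 45 °C. Keq is the population ratio of exchanging species (a) and (b); ΔH0 and ΔS0 come from a linear fit of ln(Keq) vs 1/T.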

Test [3] relates to pSTAT3. In words: 13C SQ-CPMG relaxation dispersion. Also noted: species or system human. The settings on record: 35 °C, 600 and 700 MHz, ~170 μM pSTAT3.
In test [4] the test system is I568F STAT3. In words: NMR CSP of I568F STAT3 relative to WT. The conditions noted are these: 2D 13C-1H HMQC Ile spectra. Also on record: species or system human.

B1: pSTAT3: Tyr-705-phosphorylated STAT3 (protein)
chain: GQANHPTAAVVTEKQQMLEQHLQDVRKRVQDLEQKMKVVENLQDDFDFNYKTLKSQGDMQDLNGNNQSVTRQKMQQLEQMLTALDQMRRSIVSELAGLLSAMEYVQKTLTDEELADWKRRQQIACIGGPPNICLDRLENWITSLAESQLQTRQQIKKLEELQQKVSYKGDPIVQHRPMLEERIVELFRNLMKSAFVVERQPCMPMHPDRPLVIKTGVQFTTKVRLLVKFPELNYQLKIKVCIDKDSGDVAALRGSRKFNILGTNTKVMNMEESNNGSLSAEFKHLTLREQRCGNGGRANCDASLIVTEELHLITFETEVYHQGLKIDLETHSLPVVVISNICQMPNAWASILWYNMLTNNPKNVNFFTKPPIGTWDQVAEVLSWQFSSTTKRGLSIEQLTTLAEKLLGPGVNYSGCQITWAKFCKENMAGKGFSFWVWLDNIIDLVKKYILALWNEGYIMGFISKERERAILSTKPPGTFLLRFSESSKEGGVTFTWVEKDISGKTQIQSVEPYTKQQLNNMSFAEIIMGYKIMDATNILVSPLVYLYPDIPKEEAFGKYCRPESQEHPEADPGSAAPYLKTKFI
modifications: phosphotyrosine at 705; left off: His6, C-terminal, state not stated
As for B1, the “CSPs of pSTAT3 dimer” value in test [1] is “Additional CSPs unique to pSTAT3 were observed at I653 and I711”. Also, the “ΔS° of monomer-dimer equilibrium (I568 and I654)” value in test [2] (residues I568 (LD) and I654 (SH2)) turned out to be 47.0 ± 3.7 cal/mol•K. Further, the “ΔS° of monomer-dimer equilibrium (I653 and I711)” value in test [2] (residues I653 and I711) is recorded as 42.2 ± 1.6 cal/mol•K. Further, the “change in Rex of I568, pSTAT3 dimer versus pY904-bound uSTAT3” value in test [3] is on record as “Larger increases in the Rex of I568 were observed for the dimeric pSTAT3 than for pY904-bound uSTAT3”.

B2: I568F: HIES associated STAT3 mutation in the LD (protein)
chain: GQANHPTAAVVTEKQQMLEQHLQDVRKRVQDLEQKMKVVENLQDDFDFNYKTLKSQGDMQDLNGNNQSVTRQKMQQLEQMLTALDQMRRSIVSELAGLLSAMEYVQKTLTDEELADWKRRQQIACIGGPPNICLDRLENWITSLAESQLQTRQQIKKLEELQQKVSYKGDPIVQHRPMLEERIVELFRNLMKSAFVVERQPCMPMHPDRPLVIKTGVQFTTKVRLLVKFPELNYQLKIKVCIDKDSGDVAALRGSRKFNILGTNTKVMNMEESNNGSLSAEFKHLTLREQRCGNGGRANCDASLIVTEELHLITFETEVYHQGLKIDLETHSLPVVVISNICQMPNAWASILWYNMLTNNPKNVNFFTKPPIGTWDQVAEVLSWQFSSTTKRGLSIEQLTTLAEKLLGPGVNYSGCQITWAKFCKENMAGKGFSFWVWLDNFIDLVKKYILALWNEGYIMGFISKERERAILSTKPPGTFLLRFSESSKEGGVTFTWVEKDISGKTQIQSVEPYTKQQLNNMSFAEIIMGYKIMDATNILVSPLVYLYPDIPKEEAFGKYCRPESQEHPEADPGSAAPYLKTKFI
modifications: left off: His6, C-terminal, state not stated
For B2, the “CSP of I568F mutant relative to WT” value in test [4] is recorded as “significant CSP relative to WT protein in all structured domains of STAT3, from the CCD to SH2”.

These data come from paper PMC4767637 (Journal of molecular biology, 2016).
